# Experiments:
# [1] = Toxicity in Wistar rat administered as single dose; type: organism-based; details: in vivo
# W256 [2] = assay: Antitumor activity against […] cells allografted in rat assessed as tumor growth inhibition at 60 mg/kg administered 14 times starting 7 days post challenge relative to control; details: W256, 7 days, read-out: TGI
# L1210 [3] = assay: Antitumor activity against mouse L1210 cells allografted in BDF1 mouse assessed as increase in life span at 40 mg/kg administered 10 times starting 24 hrs post challenge relative to control; type: functional; details: L1210, 24 h
# Outline: (§1)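 L1210 leukemia cells, 10^6, inoculated ip; dosing started 24 h after inoculation, given daily as an aqueous solution at pH 8.0-8.4. Survival of treated versus control mice was read out as %ILS = (T/C − 1) × 100.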
# L1210 [4] = assay: Antitumor activity against mouse L1210 cells allografted in BDF1 mouse assessed as increase in life span at 50 mg/kg administered 6 times starting 24 hrs post challenge relative to control; type: functional; details: L1210, 24 h; outline: as §1
# L1210 [5] = assay: Antitumor activity against mouse L1210 cells allografted in BDF1 mouse assessed as increase in life span at 100 mg/kg administered 6 times starting 24 hrs post challenge relative to control; type: functional; details: L1210, 24 h; outline: as §1
# L1210 [6] = assay: Antitumor activity against mouse L1210 cells allografted in BDF1 mouse assessed as increase in life span at 50 mg/kg administered 8 times starting 24 hrs post challenge relative to control; type: functional; details: L1210, 24 h; outline: as §1
# L1210 [7] = assay: Antitumor activity against mouse L1210 cells allografted in BDF1 mouse assessed as increase in life span at 33 mg/kg administered 6 times starting 24 hrs post challenge relative to control; type: functional; details: L1210, 24 h; outline: as §1
# W256 [8] = assay: Antitumor activity against […] cells allografted in rat assessed as tumor growth inhibition at 18 mg/kg administered 13 times starting 7 days post challenge relative to control; details: W256, 7 days, read-out: TGI
# L1210 [9] = assay: Antitumor activity against mouse L1210 cells allografted in BDF1 mouse assessed as increase in life span at 100 mg/kg administered 8 times starting 24 hrs post challenge relative to control; type: functional; details: L1210, 24 h; outline: as §1
# L1210 [10] = assay: Antitumor activity against mouse L1210 cells allografted in BDF1 mouse assessed as increase in life span at 100 mg/kg administered 7 times starting 24 hrs post challenge relative to control; type: functional; details: L1210, 24 h; outline: as §1
# W256 [11] = assay: Antitumor activity against […] cells allografted in rat assessed as tumor growth inhibition at 100 mg/kg administered 13 times starting 7 days post challenge relative to control; details: W256, 7 days, read-out: TGI
compound,measurement,setting,value
Nc1nc(N)c2nc(CNc3ccc(C(=O)NCC(=O)NC(CC(=O)O)C(=O)O)cc3)cnc2n1.O (stereo not given),LD50,[1],200 mg/kg
same,inhibition in vivo at 60 mg/kg,W256 [2],55%
same,ILS at 40 mg/kg,L1210 [3],69%
CN(Cc1cnc2nc(N)nc(N)c2n1)c1ccc(C(=O)N[C@@H](Cc2ccccc2)C(=O)NC(CCC(=O)O)C(=O)O)cc1.O (stereo not given in full),LD50,[1],500 mg/kg
CC(NC(=O)c1ccc(N(C)Cc2cnc3nc(N)nc(N)c3n2)cc1)C(=O)NC(CCC(=O)O)C(=O)O (stereo not given),LD50,[1],500 mg/kg
same,ILS at 50 mg/kg,L1210 [4],19%
CN(CC(=O)NC(CCC(=O)O)C(=O)O)C(=O)c1ccc(N(C)Cc2cnc3nc(N)nc(N)c3n2)cc1.O (stereo not given),LD50,[1],1000 mg/kg
same,ILS at 100 mg/kg,L1210 [5],0%
CC(C)C[C@H](NC(=O)c1ccc(N(C)Cc2cnc3nc(N)nc(N)c3n2)cc1)C(=O)NC(CCC(=O)O)C(=O)O (stereo not given in full),ILS at 50 mg/kg,L1210 [6],0%
same,LD50,[1],500 mg/kg
Nc1nc(N)c2nc(CNc3ccc(C(=O)NCC(=O)NC(CCC(=O)O)C(=O)O)cc3)cnc2n1.O (stereo not given),ILS at 33 mg/kg,L1210 [7],14%
same,LD50,[1],400 mg/kg
same,inhibition in vivo at 18 mg/kg,W256 [8],30%
CN(Cc1cnc2nc(N)nc(N)c2n1)c1ccc(C(=O)NCC(=O)NC(CCC(=O)O)C(=O)O)cc1.O (stereo not given),LD50,[1],830 mg/kg
same,ILS at 100 mg/kg,L1210 [9],0%
CN(Cc1cnc2nc(N)nc(N)c2n1)c1ccc(C(=O)N[C@@H](Cc2ccccc2)C(=O)NC(CC(=O)O)C(=O)O)cc1.O (stereo not given in full),ILS at 100 mg/kg,L1210 [10],0%
same,LD50,[1],1000 mg/kg
CN(Cc1cnc2nc(N)nc(N)c2n1)c1ccc(C(=O)NCC(=O)NC(CC(=O)O)C(=O)O)cc1.O (stereo not given),LD50,[1],500 mg/kg
same,ILS at 100 mg/kg,L1210 [9],40%
same,inhibition in vivo at 100 mg/kg,W256 [11],41%

# From ChEMBL document CHEMBL3244424, “Potential anticancer agents. 17. Analogues of methotrexate with a tripeptide side chain” (J Med Chem, 1978)
